Most compounds without a hit are left out; they make up all but 2% or so of the library.
SENP1 FRET inh – blocks the human SENP1 SUMO protease catalytic domain; Q9P0U3; recombinant SENP1 catalytic domain, CyPet-SUMO1-YPet FRET cleavage; inhibition, % at 10 µM; 360,000 tested, 0.21% active; AID 624204;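 active means inhibition at least 30% at 10 µM, raw YFP signal under a set limit, fluorescence ratio 0.5 to 1.5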;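 further: 0% = enzyme with DMSO and 100% = no enzyme wells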
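Controls: no-enzyme wells low, DMSO-plus-enzyme wells high control. Test system: human recombinant His6-tagged SENP1 catalytic domain enzyme. Reagent: SFCypet-SUMO1-SFYpet FRET protein substrate, 25 nM final. Doses: one dose per compound, 10 µM, 0.5% DMSO. Detection: FRET, CFP and YFP emission. Timing: 50 min reaction at room temperature.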
ATG4B inhibitor – inhibitors of human ATG4B cysteine protease; Q9Y4P1; ATG4B cleavage of LC3-PLA2, NBD-HPC fluorescence, 1 h; inhibition, % at 8.33 µM; 340,000 tested, 0.51% active; AID 504462; in the data active means inhibition above about 40%
Rpn11 inh – blocks the human proteasome subunit Rpn11; human 26S proteasome, Ub4-pepOG fluorescence polarization; 20S core pre-blocked with epoxomicin; inhibition, % at 20 µM; 360,000 tested, 0.59% active;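 active means inhibition at 20 µM, scaled to each plate's controls, above about 33%, limit read from the data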
Target sequence (O00487 whole entry, looked up): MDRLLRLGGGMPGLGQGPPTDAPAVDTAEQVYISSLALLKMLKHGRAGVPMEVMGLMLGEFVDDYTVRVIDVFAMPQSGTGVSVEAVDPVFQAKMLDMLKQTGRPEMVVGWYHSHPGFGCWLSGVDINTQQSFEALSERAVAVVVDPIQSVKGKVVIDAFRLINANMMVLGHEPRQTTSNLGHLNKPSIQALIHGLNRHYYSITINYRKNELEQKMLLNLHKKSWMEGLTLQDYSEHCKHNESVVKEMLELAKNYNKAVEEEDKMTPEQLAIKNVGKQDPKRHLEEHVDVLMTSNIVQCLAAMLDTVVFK
TPT1 inhibitor – inhibitors of Candida albicans tRNA 2'-phosphotransferase TPT1; 300,000 tested, 0.81% active; inhibition, % at 5 µM; recombinant caTPT1, FP RNA substrate dephosphorylation; AID 1962;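 active means inhibition above the mean of all tested compounds plus 3 SD, set per screening campaign, cut at about 24% in these data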;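 further: plate controls were DMSO alone for no effect and ferristatin control at 100 nM for full effect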
HNF4A DNA FP – change in binding of human HNF4 alpha to DNA; HNF4a-FITC DNA binding, fluorescence polarization, 1 h; activity change, % at 10 µM; 360,000 tested, 0.3% active; in the data active means activity change above about 30%, passing the limit was not always enough
CSN inh – blocks human CSN-mediated cullin deneddylation | Purified CSN, SCF-Nedd8-OG deneddylation, fluorescence polarization | inhibition, % at 12.5 µM | Q92905 | 360,000 tested, 0.38% active;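 active means pattern-corrected inhibition above about 35%, with an unprinted fluorescence ratio check between 0.5 and 1.5, limit read from the data, passing the limit was not always enough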;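 further: 0% = enzyme with substrate and 100% = substrate without enzyme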
Target sequence (Q92905 whole entry, looked up, one chain of several): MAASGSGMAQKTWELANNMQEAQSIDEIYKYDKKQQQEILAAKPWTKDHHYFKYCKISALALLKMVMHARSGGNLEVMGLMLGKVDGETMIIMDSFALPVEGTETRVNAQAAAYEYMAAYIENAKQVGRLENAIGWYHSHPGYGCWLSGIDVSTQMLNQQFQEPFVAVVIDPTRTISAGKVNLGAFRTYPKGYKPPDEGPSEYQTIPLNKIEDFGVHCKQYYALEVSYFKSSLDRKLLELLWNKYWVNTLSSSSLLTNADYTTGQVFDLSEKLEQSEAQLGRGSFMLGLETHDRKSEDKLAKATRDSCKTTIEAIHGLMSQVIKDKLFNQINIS
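Test system: Human Csn5 produced in HEK293T cells | Compound: 12.5 µM single point | Times: 90 min, room temperature | Signal: Fluorescence polarization readout | Read-out basis: % inhibition of substrate cleavage by Csn5 | Controls: no-enzyme wells high, enzyme-with-substrate wells low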
caTPT1 confirm – confirmation of Candida albicans TPT1 inhibitors. shares compounds with TPT1 inhibitor. inhibition, % at 5 µM. AID 2149. recombinant caTPT1, fluorescence polarization, RNase T1 coupled. 2,400 tested, 74% active;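 active means inhibition above the primary screen limit, the mean inhibition of all tested compounds plus 3 SD, cut at about 25% in these data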
RNase T1 counter – blocks Aspergillus oryzae RNase T1, a TPT1 counter-screen; shares compounds with TPT1 inhibitor; RNase T1 cleavage, fluorescence polarization, 1536-well; inhibition, % at 5 µM; 2,400 tested, 83% active;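 active means inhibition above the solvent-only control well mean plus 3 SD, limit set per screening run, cut at about 23% in these data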;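 further: plate controls were DMSO wells with enzyme for no effect and wells without RNase T1 for full effect; inhibitors block cleavage so intact labeled substrate keeps polarization high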
* hit, by the source's call; · = no result given; ! = not confirmed by another sample.

SMILES	SENP1 FRET inh	ATG4B inhibitor	Rpn11 inh	TPT1 inhibitor	HNF4A DNA FP	CSN inh	caTPT1 confirm	RNase T1 counter
COc1ccc(N2C(=O)/C(=C/c3ccc(N(C)C)o3)C(=O)NC2=S)cc1	69.5*	6.0	·	133.9*	126.3	24.3	142.5*	137.9*
O=C(CN1CCN(Cc2cccc(Cl)c2)C1=O)N1CCC2(CC1)OCCO2	2.9	-10.0	4.3	-2.8	-0.2	-1.9	·	·
O=C1NC(=O)N(c2ccc3c(c2)OCO3)C(=O)/C1=C/c1ccc(N2CCCCC2)o1	22.3	-5.4	·	132.3*	162.5	141.1	145.7*	141.8*
CCn1c(O)c(C=Nc2ccc(N3CCOCC3)cc2)c(=O)n(CC)c1=S	-18.1	-14.9	-154.4	66.2*	6.2	-69.3	-25.9	-35.6
O=c1[nH]c(=O)n(C2CCCCC2)c(O)c1/C=C/C=Nc1ccccc1	-33.8	-3.2	·	89.5*	121.3	-27.9	80.8*	75.9*
C[C@]12C=CC(=O)C=C1CC[C@@H]1C2CC[C@]2(C)OC(=O)CCC12 (some centres not stated)	-1.6	18.2	2.5	-3.1	-0.3	-6.0	·	·
COC(=O)C1=C(c2ccc(OC)c(OC)c2)C[C@@H]2CC[C@H]1N2C(=O)NC1CCCCC1	-0.6	5.9	8.7	·	0.3	-3.5	·	·
CCn1c(O)c(C=Nc2ccc(N3CCOCC3)c(Br)c2)c(=O)n(CC)c1=S	-32.9	-3.7	26.1	3.6	-2.5	7.2	·	·
COC(=O)C1=C(c2cccc(Cl)c2)C[C@@H]2CC[C@H]1N2C(=O)N1CCCC1	-0.2	-13.4	-1.3	·	2.3	1.7	·	·
COc1ccc(-n2c(/C=C/c3ccc(O)c(OC)c3)nc3ccccc3c2=O)cc1	-24.6	10.9	·	44.9*	12.5	13.7	56.6*	67.1*
O=C1NC(=O)N(Cc2ccco2)C(=O)/C1=C\c1cccn1CCOc1ccc(Cl)cc1	-6.1	3.7	6.4	62.5*	3.6	22.2	15.2	19.3
Cn1cc(C(=O)NCc2ccccc2)c2ccccc21	3.9	6.5	-1.5	38.8*	0.8	-1.9	-2.4	3.0
COc1cccc(-n2c(/C=C/c3ccc(O)c(O)c3)nc3ccccc3c2=O)c1	-24.6	4.9	·	55.0*	57.3*	31.7	64.8*	68.0*
CCN(CC)c1ccc(/C=C2\C(=O)NC(=S)N(C)C2=O)o1	86.2*	1.8	·	123.2*	176.1	146.3	135.1*	134.6*
Cn1cc(C(=O)NC2CC2)c2ccccc21	-0.5	1.2	-4.5	1.9	-0.7	-0.3	·	·
Cc1cc(/C=C2\C(=O)NC(=O)N(c3ccc(Br)cc3)C2=O)c(C)n1C	-15.2	11.7	29.8	15.9	1.9	17.6	·	·
O=C1NC(=O)C(=Cc2ccc(N3CCOCC3)o2)C(=O)N1	2.4	-0.6	·	180.1*	138.4	130.1	146.1*	144.1*
CCOC(=O)c1sc(/N=C/c2c(O)n(-c3ccccc3)c(=O)[nH]c2=O)c(C#N)c1C	0.1	5.0	34.1	31.7*	11.8	16.4	17.0	20.1
NS(=O)(=O)c1ccc(N=Cc2c(O)n(-c3ccccc3)c(=O)[nH]c2=O)cc1	0.1	-8.1	10.0	8.9	8.0	1.7	·	·
Cc1cc(/C=C2\C(=O)NC(=O)N(c3cccc(F)c3)C2=O)c(C)n1-c1cc(C(=O)O)cc(C(=O)O)c1	-9.4	0.8	-1.4	10.7	-22.0	13.4	·	·
CC(C)c1ccc(N2C(=O)NC(=O)/C(=C\C=C\c3ccco3)C2=O)cc1	·	4.2	·	130.4*	·	·	109.9*	105.9*
Cc1cccc(OCCn2cccc2/C=C2/C(=O)NC(=O)N(Cc3ccco3)C2=O)c1	-11.7	0.3	7.6	28.8*	-4.5	42.6	18.4	24.3*
COc1ccc([N+](=O)[O-])cc1N=Cc1c(O)n(CCc2ccccc2)c(=O)n(C(C)C)c1=O	-21.1	-2.2	12.8	37.9*	1.6	5.8	5.9	14.9
COCCNC(=O)Cn1cc(/C=C2\C(=O)NC(=O)N(c3ccccc3F)C2=O)c2ccccc21	2.2	5.4	5.3	26.5*	-1.3	-1.9	10.4	18.7
CN1CCC2(CC1)C(C#N)=C(N)NC(S)=C2C#N	-30.7	-4.9	·	50.5*!	31.1	6.7	15.7	28.0*
SMILES	SENP1 FRET inh	ATG4B inhibitor	Rpn11 inh	TPT1 inhibitor	HNF4A DNA FP	CSN inh	caTPT1 confirm	RNase T1 counter
CCN(CC)c1ccc(N=Cc2c(O)n(-c3ccccc3)c(=O)[nH]c2=O)cc1	-37.0	-3.8	-0.8	39.4*	0.5	7.1	59.3*	71.2*
COC(=O)N(c1ccccc1)P(=O)(Oc1ccccc1)Oc1ccccc1	0.6	-4.4	-1.4	-1.9	-3.1	4.6	·	·
Cn1c(O)c(C=NCCN2CCNCC2)c(=O)[nH]c1=O	-0.9	-9.2	-7.5	2.9	5.4	-2.9	·	·
CCC1(C2=NCCN2)Cc2ccccc2O1 (configuration not stated)	1.3	-2.5	-10.8	-2.1	3.5	-0.1	·	·
CCN(CC)c1ccc(N=Cc2c(O)n(-c3ccccc3C)c(=O)[nH]c2=O)cc1	-23.4	-24.1	63.6*	68.8*	13.8	13.4	72.3*	83.8*
COc1ccc(CCn2c(O)c(C=NCCCO)c(=O)[nH]c2=O)cc1OC	1.0	6.0	-5.7	2.5	3.0	-3.6	·	·
CCc1ccc(NC(=O)CN2CC(c3ccccc3)CC2=O)cc1 (configuration not stated)	3.6	-7.3	1.4	1.1	4.8	4.8	·	·
C[C@]12CCC3C(CC[C@H]4C[C@@H](O)[C@H](O)C[C@]34C)C1CC[C@@H]2O (some centres not stated)	3.7	3.0	1.3	·	-1.0	1.2	·	·
C[C@]12CC[C@H](O)CC1=CC(=O)C1C2CC[C@]2(C)C(=O)[C@H](O)CC12 (some centres not stated)	-15.9	-3.6	-4.6	·	-0.5	-0.9	·	·
Cc1ccc(S(=O)(=O)NP(=O)(Oc2ccccc2)Oc2ccccc2)cc1	2.5	-14.3	7.6	24.4*	1.4	-2.9	9.3	19.2
CCN(CC)c1ccc(N=Cc2c(O)n(Cc3ccccc3)c(=O)[nH]c2=O)cc1	-20.0	-6.1	5.5	22.7	13.1	-3.4	·	·
O=C1OC(c2ccc([N+](=O)[O-])cc2)=N/C1=C/N1CC2CC(C1)c1cccc(=O)n1C2 (configuration not stated)	62.8	-6.4	8.4	33.7*	3.0	-0.9	42.4*	54.1*

Screens as filed in PubChem BioAssay.
